Measured values: ChEMBL document CHEMBL4513216, “Probing the Open Global Health Chemical Diversity Library for Multistage-Active Starting Points for Next-Generation Antimalarials” (ACS Infect Dis, 2020)

Assay: Toxicity liver stage against HepG2, at 10uM
Type: cell-based
Set-up: test concentration 10 uM, cell line HepG2-A16-CD81EGFP
Conditions: human, HepG2-A16-CD81EGFP cells; read-out: INHIBITION
Summary of the method: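 Uninfected HepG2-A16-CD81EGFP cells, 3 × 10^3 per well, 1536-well, plated on prespotted compound at 10 μM final, parasite-free screening media added to match infected plates; puromycin 10 μM positive, DMSO 0.5% negative; run in parallel with 48 h PbLuc assay at 37 °C, 5% CO2; viability by CellTiter-Glo luminescence, normalized to controls.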

SMILES | cytotoxicity at 10 µM
Cc1ccccc1CN1CC[C@H](c2nnc(-c3cncn3C)o2)C1 | 5.08%
CC[C@H]1CN2CC[C@H]1C[C@@H]2CNCc1ccc(OC(F)(F)F)cc1 | -0.785%
O=C1CC(c2ccsc2)c2cnn(C3CCCC3)c2N1 (stereo not given) | -0.524%
Cc1cc(=O)[nH]c(-n2nc(C)c(CCC(=O)NCc3ccco3)c2C)n1 | -5.33%
O=c1ccc(-n2cccn2)nn1CCNS(=O)(=O)c1ccc(F)c(Cl)c1 | 1.48%
CCOCC1CN(Cc2ccc(F)cc2)Cc2nn(CC3CC3)cc21 (stereo not given) | 7.43%
Cn1cc(CN2CC[C@H]3OCC[C@@H](C(=O)NCc4ccco4)[C@@H]3C2)cn1 | 6.79%
Cn1cc(CN2CCc3onc(COCC4CC4)c3C2)cn1 | 6.35%
Cc1cc(C(=O)N2CCn3cnc(COCC4CC4)c3C2)no1 | 1.85%
CCOCC1CN(C(=O)COc2ccccc2)Cc2cn(C)nc21 (stereo not given) | 9.08%
O=C1CC(c2ccc3c(c2)OCO3)c2c(n3ccsc3nc2=O)N1 (stereo not given) | 8.38%
O=C1CC(c2ccc3c(c2)OCO3)c2cn[nH]c2N1 (stereo not given) | 13.3%
CC(C)(C)n1ncc2c1NC(=O)CC2c1ccccc1 (stereo not given) | 19.2%
O=C([C@H]1C[C@H]2OCC[C@H]2N(Cc2ccncc2)C1)N1CCCCO1 | -9.01%
Cc1nn(C)cc1CN1CCC(c2ncc(Cl)cc2S(C)(=O)=O)CC1 | -0.1%
O=C(O)c1ccccc1-c1ccc(CN2CC(c3ccncn3)C2)o1 | 4.54%
CN1CCN([C@@H]2CN(C(=O)CCOc3ccccc3)C[C@H]2O)CC1 | 1.17%
Cn1cc(C2=NOC(C(=O)NC3(c4cccc(F)c4)CCCC3)C2)cn1 (stereo not given) | 1.53%
CNc1cc(C2CCCN2Cc2ccccc2OCC(=O)O)ccn1 (stereo not given) | -0.645%
O=C(Nc1ccc(-c2csnn2)cc1)NC(CCO)C1CC1 (stereo not given) | 15.6%
O=C(Nc1ccc(-c2ccccc2)cn1)C1CCCN1C(=O)C1CC1 (stereo not given) | -1.6%
CN1CCOC(CNCc2nc(-c3ccco3)no2)C1 (stereo not given) | 3.54%

SMILES | cytotoxicity at 10 µM
CC(C)(C)n1cc(CNC2CCN(C(=O)c3ccco3)CC2)cn1 | -8.08%
CC(NCCCn1cccn1)c1ccc(N2CCCS2(=O)=O)cc1 (stereo not given) | -0.828%
COc1ccccc1CC1CCCN(C(=O)c2cc[nH]n2)C1 (stereo not given) | 6.11%
COCC(C)NC(=O)N1CCN(S(C)(=O)=O)CC1 (stereo not given) | -6.53%
Cc1ccc(CNC(=O)c2ccc(=O)n(C)n2)c(OC2CCCC2)c1 | 5.25%
CC(C)c1ccccc1OCCNC(=O)N1CCC(CC(N)=O)CC1 | 3.2%
CC1CN(c2ncnc3c2cnn3C)CCN1c1nccs1 (stereo not given) | 7.04%
Cc1nn(C)c(C)c1C1CCCN1CC(=O)N(C)c1nccs1 (stereo not given) | -1.32%
Cc1cc(COC(=O)[C@@H]2Cc3ccccc3CN2S(C)(=O)=O)no1 | -9.87%
O=C1CN(C(=O)c2cc(Cl)ccc2F)c2ccccc2N1 | 79.6%
COC(=O)c1ccc(Cl)c(NS(=O)(=O)c2cnn(C)c2)c1 | 0.214%
O=C1NCC(C(=O)N(Cc2cccc(Br)c2)C2CC2)N1 (stereo not given) | 1.56%
Cc1nn(C)c2ncc(S(=O)(=O)N3CCN4CCCC4C3)cc12 (stereo not given) | 2.6%
COCC(=O)N1CCN(Cc2nnc(C(C)(C)C)o2)CC1 | 7.66%
O=C(C(CNCc1cccs1)c1ccccc1)N1CCOCC1 (stereo not given) | 0.142%
O=C(NCc1ccoc1)NC1CCN(c2ncccn2)CC1 | 6.36%
CCc1cnc(CN(C)C2CCN(CC3CCOCC3)C2)o1 (stereo not given) | -13.4%
CC(C)c1nnc(NCc2ccsc2)o1 | -0.19%
COC(=O)CN(C(=O)c1ccc(-n2ccnc2)cc1)C1CC1 | -5%
O=C(N1CCOCC1)N1CCN(c2ccnc3ccsc23)CC1 | -4.48%
COCCn1ccc2ccc(NC(=O)NCc3noc(C)n3)cc21 | 7.36%
CCC(C)NC(=O)c1ccc(NC(=O)CCCn2cncn2)c(C)c1 (stereo not given) | -10.7%

SMILES | cytotoxicity at 10 µM
O=C(c1cc[nH]n1)N(Cc1cccc(O)c1)CC1CC1 | 8.27%
Cc1nc(CNC(=O)Nc2cc(F)ccc2OC(F)F)no1 | 0.311%
CC(C)N(CCCNC(=O)C1CC(=O)N(C)C1)S(C)(=O)=O (stereo not given) | 8.35%
COC(=O)c1ccc(Cn2cnc(C#N)n2)cc1 | -4.74%
CS(=O)(=O)CC1(CNc2cc(C#N)c3cc(Cl)ccc3n2)CC1 | -4.06%
O=C(c1cc(F)ccc1O)N1CCN(C(=O)C2CCC2)CC1 | 1.22%
CN1CC(NC(=O)CCOc2cccc(Cl)c2)CC1=O (stereo not given) | -5.4%
CC(C)(C)c1n[nH]cc1CNC1CCC(O)CC1 (stereo not given) | 2.33%
CCN(CC)S(=O)(=O)c1ccc(CNC(=O)c2cc(C)on2)cc1 | 27.4%
CC(C)COCC(NC(=O)CSc1nnc[nH]1)c1ccco1 (stereo not given) | 11.4%
Cc1csc(C2CCCN(C(=O)c3ccc(=O)n(C)n3)C2)n1 (stereo not given) | 6.76%
CCOC[C@@]12CCC[C@@H]1CN(C(=O)c1ccc(OC)cc1)C2 | -108%
CC(C)CN1Cc2c(C(=O)N(C)C)ncn2-c2ccccc2S1(=O)=O | 3.63%
COc1nc2c(cc1C(=O)N(C)Cc1n[nH]c3c1CCCC3)CCC2 | -1.89%
Cc1ccc(-c2cnnc(N3CCCC3c3nonc3C)n2)o1 (stereo not given) | 5.46%
CO[C@H]1CN(C(=O)c2nc(-c3ccccc3)[nH]c2C)CC[C@H]1N | 11.5%
CCc1cnc(C)nc1NCCN1CCCC(C(N)=O)C1 (stereo not given) | -2.54%
COc1ccc(Cl)cc1CN(C)C(=O)CN1C(=O)OC[C@@H]1C(C)C | -4.29%
Cn1ccnc1-c1cn(Cc2cn3c(n2)SCC3)nn1 | -0.773%
O=C(O)[C@@H]1CN(C(=O)CN2Cc3ccccc3C2)C[C@H]1c1ccncc1 | 4.85%
CN(CC(=O)N1CCC(OCc2cccnc2)CC1)c1ccccc1 | 7.56%
Cc1nc(C(C)NC(=O)c2cn(CCC3CCCCC3)nn2)n[nH]1 (stereo not given) | 9.21%

SMILES | cytotoxicity at 10 µM
O=C(N[C@@H]1CCN(c2nccc3ccccc23)C[C@H]1O)c1cnccn1 | -6.71%
Cc1nnsc1C(=O)NCc1cccnc1N1CCc2ccccc2C1 | 10.8%
CCCc1cc(N2CCC(Cc3cccc(C(N)=O)c3)C2)nc(C)n1 (stereo not given) | -1.62%
O=C1CN(c2cc(-c3ccccc3F)nc3ccnn23)CCCN1 | 2.77%
CNc1cc(-c2cccc(CN)c2)c2cc[nH]c2n1 | -3.23%
CC(C)n1cc(C(=O)NCC(CO)Cc2cccs2)cn1 (stereo not given) | 7.64%
CC(C)N1CCCC2(CCN(C(=O)CCCn3cccn3)C2)C1=O (stereo not given) | 0.264%
O=C(Cc1ccc(F)cc1)NCCNCc1cccc(O)c1 | -10.4%
CNS(=O)(=O)c1cccc(C(=O)N(C)Cc2ccsc2)c1 | 4.04%
CCc1nnc2n1CCN(C(=O)c1cc(C)n(-c3ccccc3)c1C)C2 | -8.7%
O=C(CCc1ccc(Cl)s1)NCc1nnc2n1CCCCC2 | -6.1%
CCCc1nc(CN2CCOC(Cn3cncn3)C2)cs1 (stereo not given) | -8.44%
COCCCNC(=O)CN(C)C(=O)c1cc2cc(C)ccc2nc1C | -10.2%
Cc1nc(C)n(C2CCCN(C(=O)c3ccc(OC(C)C)nc3)C2)n1 (stereo not given) | -5.92%
O=C(NC1CC1)C(c1ccccc1)N1CCn2c(nnc2C2CC2)C1 (stereo not given) | -6.22%
CCOc1ccc(Cl)c(C(=O)NCCc2ncc[nH]2)n1 | -11.2%
Cn1ccc(CN2CCC(NC(=O)C3CCCCC3)CC2)cc1=O | -13%
Fc1ccc(OCCCN2CCCC(Cn3cncn3)C2)cc1 (stereo not given) | -7.81%
O=C(c1cnc(-c2ccco2)s1)N1CCCCC1Cn1cccn1 (stereo not given) | -5.83%
N#Cc1ccc(OCC(O)CN2CCC(Cn3cccn3)CC2)cc1 (stereo not given) | -0.775%
CN(Cc1ccsc1)C(=O)CN1CCOC(Cn2cncn2)C1 (stereo not given) | -1.14%
O=C(NCc1nnc2n1CCCC2)N1CCc2sccc2C1 | -9.78%

SMILES | cytotoxicity at 10 µM
CC(CC(=O)NS(=O)(=O)c1ccc2c(c1)OCCO2)c1ccc(F)cc1 (stereo not given) | -31.6%
CCc1nc(C2CCCN2CC(=O)Nc2sc(C)c(C)c2C)no1 (stereo not given) | -10.9%
CC(=O)NCCNC(=O)c1sc(-c2ccc(Cl)s2)nc1C | -1.28%
CCS(=O)(=O)c1ccccc1N1CCC(NC(C)=O)CC1 | -5.31%
CCC(NC(=O)CC(F)(F)F)c1ccccc1OCC(=O)N1CCCC1 (stereo not given) | 0.145%
COc1ccccc1CC(=O)NCc1c(C)nc2cc(=O)[nH]n2c1C | -6.8%
COCCNc1ccc(CNC(=O)Nc2cn[nH]c2)cc1 | -2.68%
Cc1cc(C)n(CC2CCCCN2C(=O)c2ccc3c(c2)OCO3)n1 (stereo not given) | 5.44%
OC(COCc1ccccc1F)CN1CCc2c(ncn2C2CC2)C1 (stereo not given) | 2.86%
CCCc1nc(C)c(C(=O)NCCN2CCN(CC)CC2)s1 | -10.6%
CCc1nc(C2CCCN2Cc2nnc(Cc3ccccc3)o2)no1 (stereo not given) | -0.313%
COCC1CN(C(=O)COc2ccc(C)cc2)Cc2cn(C)nc21 (stereo not given) | 2.49%
CN(C)CCN1C(=O)CCCC12CCCN(C(=O)c1ccncc1)C2 (stereo not given) | -1.31%
Cc1nc(CN2C[C@@H]3CN(c4ncc(F)cn4)C[C@@H]3C2=O)cs1 | -0.673%
CCS(=O)(=O)N1CCC2(CC1)COC(COc1cccnc1)C2 (stereo not given) | 10.6%
CS(=O)(=O)N1CCOCC2(CCN(c3ccccn3)C2)C1 (stereo not given) | 14.3%
O=C(c1ccccc1)N1CCC[C@]2(C[C@@H](Oc3ncccc3F)CO2)C1 | -1.78%
Cc1nn(C)c(N2CCOCC2)c1CNC1CCc2cc(F)ccc21 (stereo not given) | -9.95%
COCC1CN(S(=O)(=O)N(C)C)Cc2ncn(CC3CC3)c21 (stereo not given) | 8.77%
CN(C)C[C@H]1OC[C@@H]2CN(C(=O)NCc3cccnc3)CC[C@@H]21 | 3.86%
NCC1[C@H]2CN(Cc3ccccc3)C[C@@H]12 (stereo not given in full) | 4.78%
Cn1cc(CCC(=O)N2C[C@H]3CC[C@@H](C2)N(Cc2ccccn2)C3)cn1 | -1.95%
